From paper PMC3794474 (Journal of medicinal chemistry, 2011)
Like-named read-outs stand apart in the source and are kept apart here.

Key:
[1] = tested on: tadpole; details: read-out: Tadpole LSR EC50; ± SEM; None = all animals had a swimming response at 10 µM of the test compound; cited from earlier work
[2] = tested on: tadpole; details: read-out: Tadpole LRR EC50; ± SEM; cited from earlier work
[3] = target: T1, rat α1β2γ2L type GABAA receptors expressed in Xenopus laevis oocytes (Rattus norvegicus, UniProt P62813+P63138); type: cell-based; details: 2 µM GABA; for Potentiation, steroids 1 and 6a directly compared on the same oocyte (Figure 4): 1 and 10 µM compound, 6 to 7 oocytes; for oocyte electrophysiology, ratio of currents in presence/absence of compound: ± SEM, N ≥ 4
In short: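 Rat α1β2γ2L GABAA receptors expressed in Xenopus oocytes with whole-cell recording. Currents with test compound plus 2 µM GABA were expressed as a ratio to 2 µM GABA alone, with at least four oocytes per compound. Direct gating used 10 µM compound without GABA, given as a ratio to the 2 µM GABA current. In the within-oocyte comparison, 1 or 10 µM compound was co-applied with 2 µM GABA and averaged over 6–7 oocytes.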

[4] = tested on: BALB/C mice; test: Anesthesia; type: in vivo, mouse; details: tail vein injection
[5] = target: picrotoxin binding site on GABAA receptors; details: read-out: IC50, inhibition of [35S]-TBPS binding; ± SEM; cited from earlier work
[6] = target: T1, rat α1β2γ2L type GABAA receptors expressed in Xenopus laevis oocytes; details: 2 µM GABA, ± SEM, cited from earlier work
[7] = tested on: tadpole; test: Tadpole loss of swimming reflex; type: in vivo; details: ± SEM, None = all animals had a swimming response at 10 µM of the test compound
[8] = tested on: tadpole; test: Tadpole loss of righting reflex; type: in vivo; details: read-out: Tadpole LRR EC50; ± SEM, N = 10 or more animals at each of five or more concentrations

For `CC(=O)[C@H]1CC[C@H]2[C@@H]3CC[C@H]4C[C@H](O)CC[C@]4(C)[C@H]3C(=O)C[C@]12C` [Compound 1, (3α,5α)-3-hydroxypregnane-11,20-dione], the EC50 [1] is given as 5.48 ± 0.11 µM, the EC50 [2] is given as 1.12 ± 0.14 µM and the “Potentiation, steroids 1 and 6a directly compared on the same oocyte (Figure 4)” value [3] is given as “potentiate to the same level”. The “Anesthetic effect in mice” value ([4]; 8 mg/kg, 22.5% 2-hydroxypropyl-β-cyclodextrin) was “very brief anesthesia”, the “Onset of loss of righting reflex” value ([4]; mice, 16 mg/kg) was “immediate loss of righting reflex” and the “Recovery period from initial return of leg movement to righting and walking” value ([4]; mice, 16 mg/kg) was 1 to 2 min.
In the case of `CC(=O)C1=CC[C@H]2[C@@H]3CC[C@H]4C[C@H](O)CC[C@]4(C)[C@H]3C(=O)C[C@]12C` [Compound 2, (3α,5α)-3-hydroxypregn-16-ene-11,20-dione], the IC50 [5] is listed as 2.22 µM, the “oocyte electrophysiology, ratio of currents in presence/absence of compound” value ([6]; 0.1 µM compound) is listed as 0.94 ± 0.04 and the “oocyte electrophysiology, ratio of currents in presence/absence of compound” value ([6]; 1 µM compound) is listed as 0.97 ± 0.05. The “oocyte electrophysiology, ratio of currents in presence/absence of compound” value ([6]; 10 µM compound) was 1.87 ± 0.14 and the EC50 [2] was greater than 10 µM.
In the case of `C[C@]12CC[C@@H](O)C[C@@H]1CC[C@@H]1[C@@H]2C(=O)C[C@]2(C)C(C=O)=CC[C@@H]12` [Compound 5a, (3α,5α)-3-Hydroxy-11-oxoandrost-16-ene-17-carboxaldehyde], the “Tadpole LSR EC50” value [7] is reported as “None” and the EC50 [8] is reported as roughly 3 µM.
In the case of `C[C@]12CC[C@@H](O)C[C@@H]1CC[C@H]1[C@@H]3CC[C@H](C=O)[C@@]3(C)CC(=O)[C@@H]12` [Compound 5b, (3α,5α,17β)-3-Hydroxy-11-oxoandrostane-17-carboxaldehyde], the “Tadpole LSR EC50” value [7] is reported as “None”.
In the case of `C[C@]12CC[C@@H](O)C[C@@H]1CC[C@@H]1[C@@H]2C(=O)C[C@]2(C)/C(=C\C#N)CC[C@@H]12` [Compound 6a, [3α,5α,17(20)Z]-3-Hydroxy-11-oxopregn-17(20)-ene-21-nitrile], the “Potentiation, steroids 1 and 6a directly compared on the same oocyte (Figure 4)” value [3] is reported as “potentiate to the same level”, the “Time to loss of movement and righting reflex (onset)” value ([4]; mice, 8 mg/kg) is reported as 10 to 25 s and the “Onset of loss of righting reflex” value ([4]; mice, 16 mg/kg) is reported as “immediate loss of righting reflex”.
In the case of `C/C(C#N)=C1\CC[C@H]2[C@@H]3CC[C@H]4C[C@H](O)CC[C@]4(C)[C@H]3C(=O)C[C@]12C` [Compound 6c, [3α,5α,17(20)Z]-3-Hydroxy-11-oxopregn-17(20)-ene-20-carbonitrile], the EC50 ([7]; read-out: Tadpole LSR EC50) is reported as less than 10 µM.
With “(3α,5α)-3-Hydroxy-11-oxopregnan-21-carbonitrile [Compound 5c]” the “Tadpole LSR EC50” value [7] was “None”, the “oocyte electrophysiology, ratio of currents in presence/absence of compound” value ([3]; 0.1 µM compound) was 0.91 ± 0.03 and the “oocyte electrophysiology, ratio of currents in presence/absence of compound” value ([3]; 1 µM compound) was 1.13 ± 0.08. The “oocyte electrophysiology, ratio of currents in presence/absence of compound” value ([3]; 10 µM compound) was 4.67 ± 0.14 and the EC50 [8] was 3.58 ± 1.59 µM.
